Results collected from several papers.
Lines come from different studies, so protocols differ.
Trpc6: Short transient receptor potential channel 6 (Trpc6, Mus musculus, UniProt Q61143)
MMP2: 72 kDa type IV collagenase (MMP2, Homo sapiens, UniProt P08253)
ADRB2: Beta-2 adrenergic receptor (ADRB2, Homo sapiens, UniProt P07550)
CNR2: Cannabinoid receptor 2 (CNR2, Homo sapiens, UniProt P34972)
Akr1b1: Aldo-keto reductase family 1 member B1 (Akr1b1, Rattus norvegicus, UniProt P07943)
DDR1: Epithelial discoidin domain-containing receptor 1 (DDR1, Homo sapiens, UniProt Q08345)

`CC/C(=C(\c1ccccc1)c1ccc(OCCN(C)C)cc1)c1ccccc1` gave an IC50 of over 333 µM (Histone-lysine N-methyltransferase SETD7 (SETD7, Homo sapiens, UniProt Q8WTS6); enzyme activity, inhibitor).
`COc1cccc2sc(N(CCN(C)C)C(=O)c3ccc(Cl)s3)nc12` gave an IC50 of 139 µM (Trpc6; calcium signal, fluorescence).
`Cc1noc(-c2cc3cc(-c4nc(C(N)=O)[nH]c4C)ccc3[nH]2)n1` gave an IC50 of over 20 µM (MMP2; enzyme activity, inhibitor).
With `CCN1CCCC1CNC(=O)c1cc(S(=O)(=O)CC)c(N)cc1OC` (stereo not shown) the IC50 was 105 µM (ADRB2; ligand displacement, radioligand; cell membranes).
For `Cc1c(C(=O)N[C@H]2CCC[C@H](O)C2)nc(-c2ccc(Cl)cc2Cl)n1-c1ccc(OS(=O)(=O)CCC(F)(F)F)cc1` (relative stereo), the IC50 was 0.425 µM (CNR2; GTPγS binding, antagonist; cell membranes).
The IC50 of `CC(C)=CCc1c(O)cc(O)c2c1O[C@H](c1ccc(O)cc1)CC2=O` is reported as 0.41 µM (Cytochrome P450 1B1 (CYP1B1, Homo sapiens, UniProt Q16678); enzyme activity, inhibitor, fluorescence; 15 min, pH 7.4).
`O=C(c1ccc(Cl)s1)N(CCN1CCCC1)c1nc2ccccc2s1` gave an IC50 of 8.8 µM (Trpc6; calcium signal, fluorescence).
The IC50 of `O=C(Nc1ccc(Cl)cc1)Nc1cccc(-c2ccc[nH]2)c1` is reported as over 10 µM (CNR2; calcium signal, antagonist).
The IC50 of `CCN(CC)CCNC(=O)c1cc(Cl)c(N)cc1OC` is reported as 67.4 µM (ADRB2; ligand displacement, radioligand; cell membranes).
The IC50 of `COc1ccc2nc(/N=C3/NC(=O)C(=Cc4ccc(Cl)cc4)S3)sc2c1` is reported as 3.99 µM (Akr1b1; enzyme activity, inhibitor, absorbance; pH 6.2).
`CCCC[C@H](NC(=O)[C@H](C)c1c(C)[nH]c2ccc(O)cc12)c1ncc(-c2cc3ccccc3nc2OC)[nH]1` gave an IC50 of over 45 µM (Histone deacetylase 7 (HDAC7, Homo sapiens, UniProt Q8WUI4); enzyme activity, inhibitor).
The IC50 of `Cc1noc(-c2cc3cc(-c4nc(C(=O)NCc5cccnc5)[nH]c4C)ccc3[nH]2)n1` is reported as over 20 µM (MMP2; enzyme activity, inhibitor).
For `COc1ccc(/C=C2\SC(=Nc3nc4ccc(OC)cc4s3)NC2=O)cc1`, the IC50 was 4.35 µM (Akr1b1; enzyme activity, inhibitor, absorbance; pH 6.2).
`CC[C@H](C)[C@H](NC(C)=O)C(=O)N[C@@H](CCC(=O)O)C(=O)N[C@H](C(=O)N[C@H](C=O)CC(=O)O)[C@@H](C)O` has an IC50 of 0.109 µM (Caspase-2 (Homo sapiens, UniProt P42575); enzyme activity, inhibitor).
With `Cn1nc(C(=O)NCc2ccc(C(=O)O)cc2)cc1-c1ccc2[nH]c(-c3cccnc3)cc2c1` the IC50 was over 20 µM (MMP2; enzyme activity, inhibitor).
For `CNC(=O)c1cc2c(Oc3ccc(NC(=O)C4(C(=O)Nc5ccc(F)cc5)CC4)cc3)ccnc2cc1OC`, the IC50 was 0.013 µM (DDR1; enzyme activity, inhibitor, radiometric).
With `Cc1cnc(-c2ccc(-c3ccc(NC(=O)Nc4c(F)cc(F)cc4F)cc3F)c3c2C(=O)NC3)[nH]1` the IC50 was 0.0538 µM (DDR1; enzyme activity, inhibitor).
`CC(C)c1nc(CN(C)C(=O)N[C@@H](CCN2CCOCC2)C(=O)N[C@H](CC[C@H](Cc2ccccc2)NC(=O)OCc2cncs2)Cc2ccccc2)cs1` gave an IC50 of 33 µM (Solute carrier family 22 member 2 (SLC22A2, Homo sapiens, UniProt O15244); transporter uptake, inhibitor; MDCK-II).
`O=C(CCCCCCNC(=O)c1cnc(N(c2ccccc2)c2ccccc2Cl)nc1)NO` gave an IC50 of 2.52 µM (Polyamine deacetylase HDAC10 (HDAC10, Homo sapiens, UniProt Q969S8); enzyme activity, inhibitor, fluorescence).
